Results on five compounds are retold here after ChEMBL document CHEMBL1811876 (J Med Chem, 2011).

Activity calls are given as the source filed them.

The nature of series [1]: Upregulation of CDC6 expression in human CL1-5 cells at 0.01 ug/mL by RT-PCR analysis after 24 to 48 hrs. It counts as functional, cell-based.
Series [2] can be described thus: (§1) Upregulation of Cdt1 expression in human CL1-5 cells at 0.01 ug/mL by RT-PCR analysis after 24 to 48 hrs by Western blot. It counts as functional, cell-based. Summed up: (§2)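 CL1-5 cells were exposed to the test agent for 24 and 48 h. Cdt1 and CDC6 protein levels were then assessed by Western blot.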
(A western blot detects proteins with antibodies after separation by electrophoresis.)

The subject of another series is KB. The experiment in a line: Anticancer activity against human KB cells after 72 hrs by sulforhodamine B assay. The series is classed as functional. Background: Sulforhodamine B stains cellular protein and so reports cell mass.
Series [3] can be described thus: as §1. It counts as functional, cell-based. In outline:
as §2
The source holds these as a separate data set.

Series [4] in a line: Upregulation of Cdt1 expression in human CL1-5 cells at 0.01 ug/mL by RT-PCR analysis after 24 to 48 hrs. It counts as functional, cell-based.
For series [5], the system named is HT-29. The experiment in a line: Anticancer activity against human HT-29 cells xenografted in athymic nude mouse assessed as median time to end point at 20 mg/kg, ip bid for 29 days. The series is classed as functional. The note with it: route intraperitoneal. Summed up:
(§3)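 Male athymic nude mice carrying human HT-29 colorectal adenocarcinoma xenografts, with a vehicle-treated control group. Dosing was 20 mg/kg given either i.v. once daily (qd) to the end of the study or i.v./i.p. twice daily (bid) to the end. Read-outs were median time to endpoint (TTE), maximum group body weight loss and treatment-related deaths. Significance threshold was P < 0.05.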
Background: In xenograft studies the graft and the host belong to different species.

Series [6] is described as follows: Toxicity against athymic nude mouse xenografted with human HT-29 cells assessed as mortality at 20 mg/kg, iv qd measured on day 12. The series is classed as organism-based. Further details: dose 20 mg/kg, route intravenous. Particulars: in vivo, read-out: Activity. In outline: as §3
The subject of series [7] is HT-29. Nature of the series: Anticancer activity against human HT-29 cells xenografted in athymic nude mouse assessed as median time to end point at 20 mg/kg, iv qd for 29 days. The series is classed as functional. In outline: as §3
For another series, the system named is HUVEC. Nature of the series: Toxicity against HUVEC. It counts as cell-based. The note with it: human.
The test system of a further series is DU-145. The experiment in a line: Anticancer activity against human DU145 cells after 72 hrs by sulforhodamine B assay. The series is classed as functional. The note with it: DU-145, 72 h.
A further series has as its system A549. The experiment in a line: Anticancer activity against human A549 cells after 72 hrs by sulforhodamine B assay. The note with it: A549, 72 h. It counts as functional.
In the next series the test system is HCT-8. The experiment in a line: Anticancer activity against human HCT8 cells after 72 hrs by sulforhodamine B assay. It counts as functional. Particulars: HCT-8, 72 h.
Series [8] is described as follows: Toxicity against athymic nude mouse xenografted with human HT-29 cells assessed as mortality at 20 mg/kg, iv bid measured on day 19. It counts as organism-based. Also on record: dose 20 mg/kg, route intravenous. The note with it: in vivo, read-out: Activity. In outline: as §3
The test system of series [9] is HT-29. Nature of the series: Anticancer activity against human HT-29 cells xenografted in athymic nude mouse assessed as median time to end point at 20 mg/kg, iv bid for 29 days. The series is classed as functional. In outline:
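Male athymic nude mice bearing HT-29 human colorectal adenocarcinoma xenografts. Drug dosed i.v./i.p. at 20 mg/kg twice daily (bid) to end of study. A vehicle-treated group served as control. The read-out was median time to endpoint (TTE) per group, with maximum group body weight loss and treatment-related deaths tracked. Significance was judged at P < 0.05.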

Series [10] is described as follows: Upregulation of CDT1 expression in human CL1-5 cells by cDNA microarray. The series is classed as functional, cell-based.
Series [11] in a line: Upregulation of CDC6 expression in human CL1-5 cells by cDNA microarray. It counts as functional, cell-based. Particulars: TDE = time-dependent effect.
Series [12] can be described thus: Anticancer activity against human KBVIN cells after 72 hrs by sulforhodamine B assay. It counts as functional.

As for `COc1ccc2c3c(c4cc(OC)c(OC)cc4c2c1)C[C@H]1CCCCCN1C3`, the outcome in series [1], in series [2], in [3] and in series [4] was inactive. Growth in the series with KB was halved (GI50) at 0.102 µM.
Regarding `COc1ccc2c3c(c4cc(OC)c(OC)cc4c2c1)C[C@H]1COCCN1C3`, the values for the Time with HT-29 [5], with HT-29 [7] and in the series with HT-29 [9] were 20.9 days, 21.3 days and 20.9 days, respectively. Also, the results for the mortality in [6] and in series [8] were 1.1% and 7.2%, respectively. In addition, the result in [1], in series [2], in series [3] and in [4] was inactive. The 50% growth inhibitory concentration (GI50) in the series on HUVEC amounted to 0.32 µM; in the series with DU-145, 0.067 µM; in the series on KB, 0.037 µM; with A549, 0.023 µM; in the series with HCT-8, 0.009 µM.
As for `COc1ccc2c3c(c4cc(OC)c(OC)cc4c2c1)C[C@H]1CCCN1C3` [(-)-ANTOFINE], the values for the Activity result in series [10] and in series [11] were “Dose-dependent effect” and “tde”, respectively. In addition, the result in series [1], in [2], in [3] and in [4] was Active. In addition, the GI50 was 0.025 µM in the series with DU-145, 0.036 µM in the series with KB and 0.022 µM in the series with A549.
`COc1ccc2c3c(c4cc(OC)c(OC)cc4c2c1)C[C@@H]1CCN(CC2CC2)CN1C3`: the concentration for 50% growth inhibition (GI50) with DU-145 came out at 1.2 µM; with KB it was 2.1 µM; in the series on A549, 1.12 µM; in [12] it was 5.68 µM.
The matching figures for `COc1ccc2c3c(c4cc(OC)c(OC)cc4c2c1)C[C@@H]1CN(C(=O)c2ccccc2)CCN1C3`: 11.9 µM, 12.1 µM, 16.4 µM and 7.64 µM.

For orientation: GI50 means the concentration at which growth is held to half of that of the control. Higher therefore signals lower sensitivity of the cells.
